Test results as given in PubChem BioAssay.
Calls of active or inactive are those of the source.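 Rule for the calls, unless noted: active = fluorescence slope higher than the sample average by over 3 SD (cut at about -0.22 in these data, passing the limit was not always enough); inactive = the rest.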

Experiments:
[1] = inhibitors of TNFa-induced NFkB p65 translocation, primary screen, imaging, HUVEC, MLSMR starter and 10KST1 sets (AID 438;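 active = inhibition above 20% together with a positive visual image hit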;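 note: compound added about 3h40 before a 20 min TNFalpha stimulation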;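 for inhibition: signal is the nuclear over cytoplasmic p65 intensity ratio per well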); conditions: HUVEC TNFa-induced p65 nuclear translocation; cell count: measured here: nuclei count (cytotoxicity indicator), at 2.08 µM; inhibition: at 2 µM, stronger effect = higher value, 0% TNFa-plus-vehicle, 100% no-TNFa wells
[2] = endothelial E-selectin expression blockers – imaging, HUVEC, immunofluorescence, MLSMR starter and 10KST1 sets, primary screen (AID 487;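 active = visually confirmed hit in the image check and inhibition above 20%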;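 for inhibition: signal is fraction of cell area covered by stained E-selectin grains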;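 for nuclei count: 100% = median nuclei count of all wells on the same plate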); conditions: HUVEC TNFalpha-induced E-selectin immunofluorescence imaging, at 2 µM; inhibition: stronger effect = higher value; nuclei count: measured here: cell number, toxicity
[3] = Primary imaging screen for DUSP6 inhibitors that restore phospho-Erk in transfected HeLa cells, chemical complementation (AID 609;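 active = compounds giving at least 50% inhibition in the cell-based MKP-3 phosphatase rescue imaging test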;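 for inhibition: phospho-Erk level distribution per well compared with pooled transfected vehicle control wells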); conditions: HeLa MKP-3 transfected, phospho-Erk imaging KS statistic, at 10 µM, cells stimulated with TPA for 15 min
[4] = biological target: Dual specificity protein phosphatase 6 (Homo sapiens) (UniProt Q16828); assay: as above; conditions: HeLa MKP-3 transfected, phospho-Erk imaging KS statistic; at 10 µM; stronger effect = higher value; cells stimulated with TPA for 15 min
[5] = biological target: Voltage-gated potassium channel subunit beta-2 (Rattus norvegicus) (UniProt P62483); assay: inhibitors of rat Kvbeta2 reductase activity – biochemical, NADPH fluorescence, primary screen (AID 622); conditions: recombinant KvBeta, 4-cyanobenzaldehyde reduction, at 10 µM, stronger effect = higher value;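 note: slope of raw intensity against log time taken from 70 to 1610 s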
[6] = biological target: Voltage-gated potassium channel subunit beta-2 (Rattus norvegicus) (UniProt P62483); assay: enhancers of rat Kvbeta2 NADPH turnover – biochemical, NADPH fluorescence, primary screen (AID 623;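 active = NADPH fluorescence slope more negative than the mean of all samples by about 3 SD, 99.7% confidence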;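 note: fluorescence intensity change per second fitted from 20 to 320 s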); conditions: Recombinant KvBeta, NADPH fluorescence decrease slope, 10 min; at 10 µM; stronger effect = lower value
[7] = biological target: Alpha-2C adrenergic receptor (Homo sapiens) (UniProt P18825); assay: compounds altering alpha2C-coupled GIRK flux – cell-based, HEK293 alpha2C/GIRK1/2, thallium flux, primary screen (AID 624;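 active = fluorescence slope after compound addition differing from the mean of all screened samples at 99.7% confidence, in either direction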;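 note: slope of fluorescence ratio to pre-addition baseline per second over 15 to 24 s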); conditions: thallium flux BTC fluorescence, at 10 µM, actives lie on both sides
[8] = inhibitors of larval lipid processing in zebrafish, primary screen, whole organism, PED6 fluorescence, gall bladder and intestine (AID 686;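 active = a full or partial loss of lipid-probe fluorescence in the fish gall bladder, intestine or both, judged by eye; inactive = no fluorescence loss, or compound toxic to the fish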;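 note: larvae 5 to 7 days old with five fish per well; signal comes from phospholipase A2 cleavage of quenched PED6 carried via bile; overnight exposure to compound and PED6 before scoring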); conditions: Zebrafish larvae PED6 lipid processing, fluorescence scoring; screened at 20 µM (by protocol)
How it was run: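 Doses: 20 µM single dose. Test system: live zebrafish larvae aged 5-7 days, whole organism. Quantity: five larvae per well. Measured by: By-eye fluorescence microscopy. Reagent: ingested quenched lipid PED6 at 100 nM. Read-out: visual per-well fluorescence inhibition score. Times: overnight exposure of larvae to compound plus PED6.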

[9] = loss of swimming-algae plug formation – whole organism, Chlamydomonas reinhardtii, WT vs cilia-less mutant, absorbance, 96-well, primary screen (AID 463189;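 active = inhibition at or above 50% relative to wild type and mutant plate controls; inactive = inhibition below 50%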;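 note: 0% = wild type cc124 cells in DMSO and 100% = ciliumless bld1 mutant cells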); conditions: Chlamydomonas reinhardtii gravitaxis, OD600 absorbance, 2 days; at 10 µM; stronger effect = higher value
[10] = measured here: cell density z-score
[11] = measured here: nuclear c-Myc green intensity z-score
[12] = measured here: nuclear pErk red intensity z-score, stronger effect = higher value

Sequence of Alpha-2C adrenergic receptor (Homo sapiens) (P18825 whole entry, looked up): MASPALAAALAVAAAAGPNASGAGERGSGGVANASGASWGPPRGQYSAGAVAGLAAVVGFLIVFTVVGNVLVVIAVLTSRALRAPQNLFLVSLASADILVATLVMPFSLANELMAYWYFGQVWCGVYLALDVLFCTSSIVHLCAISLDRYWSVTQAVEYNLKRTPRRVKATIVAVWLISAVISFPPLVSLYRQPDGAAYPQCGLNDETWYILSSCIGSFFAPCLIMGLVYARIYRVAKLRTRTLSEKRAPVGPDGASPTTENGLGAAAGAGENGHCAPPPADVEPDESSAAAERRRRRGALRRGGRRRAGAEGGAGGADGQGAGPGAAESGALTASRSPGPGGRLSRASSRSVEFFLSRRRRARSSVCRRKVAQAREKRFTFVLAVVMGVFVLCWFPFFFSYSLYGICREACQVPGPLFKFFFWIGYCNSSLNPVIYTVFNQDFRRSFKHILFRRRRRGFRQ
Sequence of Voltage-gated potassium channel subunit beta-2 (Rattus norvegicus) (P62483 whole entry, looked up): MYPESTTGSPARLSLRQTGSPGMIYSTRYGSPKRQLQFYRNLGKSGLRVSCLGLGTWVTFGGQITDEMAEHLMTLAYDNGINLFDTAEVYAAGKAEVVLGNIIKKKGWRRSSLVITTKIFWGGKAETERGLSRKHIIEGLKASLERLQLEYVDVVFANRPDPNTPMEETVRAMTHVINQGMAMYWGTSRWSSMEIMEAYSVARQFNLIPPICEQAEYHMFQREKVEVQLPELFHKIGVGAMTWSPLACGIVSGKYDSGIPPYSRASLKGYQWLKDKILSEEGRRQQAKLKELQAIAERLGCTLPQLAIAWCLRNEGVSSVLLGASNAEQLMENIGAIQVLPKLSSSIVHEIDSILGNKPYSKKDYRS
Sequence of Dual specificity protein phosphatase 6 (Homo sapiens) (Q16828 whole entry, looked up): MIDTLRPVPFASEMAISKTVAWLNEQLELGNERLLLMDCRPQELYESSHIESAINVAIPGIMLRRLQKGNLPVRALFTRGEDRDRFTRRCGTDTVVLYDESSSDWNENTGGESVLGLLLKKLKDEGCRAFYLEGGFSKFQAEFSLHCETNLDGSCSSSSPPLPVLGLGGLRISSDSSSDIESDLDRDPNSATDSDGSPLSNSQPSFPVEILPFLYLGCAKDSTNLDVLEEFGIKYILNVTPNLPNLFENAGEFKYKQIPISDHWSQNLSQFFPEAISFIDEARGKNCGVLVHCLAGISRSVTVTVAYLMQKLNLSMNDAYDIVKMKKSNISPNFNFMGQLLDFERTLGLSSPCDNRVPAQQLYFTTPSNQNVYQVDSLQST

Row | Compound | cell count [1] | inhibition [1] | inhibition [2] | nuclei count [2] | z-score [3, 10] | z-score [3, 11] | z-score [3, 12] | inhibition [4] | fluorescence slope [5] | NADPH fluorescence slope [6] | slope [7] | outcome [8] | inhibition [9]
1 | CC1=CC=CN2CC(O)CN=C12 (stereo not drawn) | 552 | -3.9% (inactive) | -109% (inactive) | 196% | -0.0904 | 1.89 | -0.427 | 22.1% (inactive) | -0.33 (inactive) | -1.5e-05 (inactive) | 0.00477 (inactive) | inactive | 4.05% (inactive)
2 | Cc1ccc(OCc2nnc(NC(=O)c3ccco3)s2)c(C)c1 | 438 | -7.3% (inactive) | 15.6% (inactive) | 106% | -0.686 | -0.603 | 0.0542 | -1.12% (inactive) | -0.308 (inactive) | -1.3e-05 (inactive) | 0.00608 (inactive) | inactive | -4.85% (inactive)
3 | Cc1cc(-c2cc(-c3ccc(Cl)cc3)nc(N)c2C#N)co1 | 560 | -6.2% (inactive) | 62.4% (inactive) | 173% | 0.0299 | -0.21 | -0.449 | 7.01% (inactive) | -0.294 (inactive) | 4.6e-06 (inactive) | 0.00537 (inactive) | inactive | 5.58% (inactive)
4 | COc1cc(-c2nn3c(COc4ccccc4)nnc3s2)cc(OC)c1OC | 497 | -2.1% (inactive) | -95% (inactive) | 105% | -0.725 | 2.38 | 0.000132 | -4.27% (inactive) | -0.417 (inactive) | -1.5e-06 (inactive) | 0.00817 (inactive) | inactive | -11% (inactive)
5 | Cc1cc(C)n(Cc2ccc(C(=O)NCCC3=CCCCC3)o2)n1 | 333 | -8% (inactive) | -28.7% (inactive) | 119% | 0.702 | 0.069 | -0.61 | 8.76% (inactive) | -0.456 (inactive) | -0.000101 (inactive) | 0.00523 (inactive) | inactive | 16.8% (inactive)
6 | Cc1cccc(OCc2nc(C)cc(=O)[nH]2)c1 | 594 | -7.7% (inactive) | -84.7% (inactive) | 173% | 2.18 | 0.349 | -1.33 | 14% (inactive) | -0.409 (inactive) | -2.4e-05 (inactive) | 0.00552 (inactive) | inactive | -4.66% (inactive)
7 | COc1cc(C(=O)Nc2nccs2)cc(OC)c1OC | 542 | -19.4% (inactive) | 53.4% (inactive) | 163% | 1.12 | -0.213 | 0.494 | -13.3% (inactive) | -0.409 (inactive) | -6e-05 (inactive) | 0.00501 (inactive) | inactive | -0.002% (inactive)
8 | Cn1nnnc1SCC(=O)NCC(=O)c1ccccc1 | 527 | -4.5% (inactive) | -74.2% (inactive) | 146% | 0.246 | -1.91 | 0.111 | -7.01% (inactive) | -0.527 (inactive) | -6.9e-05 (inactive) | 0.00467 (inactive) | inactive | 10.2% (inactive)
9 | COc1cccc(/C(O)=C2\C(=O)C(=O)N(c3ccccn3)C2c2ccccc2OC)c1 (stereo not drawn) | 512 | -5.9% (inactive) | -90.1% (inactive) | 126% | 1.61 | 0.206 | -0.573 | 12.3% (inactive) | -0.54 (inactive) | -2.1e-05 (inactive) | 0.00547 (inactive) | inactive | -14.1% (inactive)
10 | CCCCOC(=O)Nc1ccc(S(=O)(=O)Nc2nc(C)cc(C)n2)cc1 | 515 | -10.1% (inactive) | -17.4% (inactive) | 128% | 0.944 | 1.82 | -0.786 | 2.92% (inactive) | -0.439 (inactive) | -1.7e-05 (inactive) | 0.00517 (inactive) | inactive | -15.6% (inactive)
11 | CCCC(=O)Nn1cnc2c(c1=O)C1(CCCC1)Cc1ccccc1-2 | 558 | -2.6% (inactive) | -157% (inactive) | 108% | -0.794 | -0.594 | -0.952 | 11.9% (inactive) | -0.327 (inactive) | 2.7e-05 (inactive) | 0.00422 (inactive) | inactive | -19.9% (inactive)
12 | O=C(O)CC(NCc1ccco1)C(=O)OCCc1ccccc1 (stereo not drawn) | 534 | -1.9% (inactive) | 6.5% (inactive) | 116% | -0.641 | 0.383 | -0.409 | -1.75% (inactive) | -0.398 (inactive) | 5.7e-06 (inactive) | 0.00596 (inactive) | inactive | 32.9% (inactive)
13 | CSc1nc2sc3c(c2c(=O)n1C1CCCCC1)CCN(C)C3 | 563 | 1.3% (inactive) | -69.6% (inactive) | 107% | 0.231 | 0.631 | -1.25 | 9.82% (inactive) | -0.375 (inactive) | -2.1e-06 (inactive) | 0.00516 (inactive) | inactive | -15.6% (inactive)
14 | COc1ccc(OC)c(C2C(C(=O)c3ccco3)=C(O)C(=O)N2CCCN2CCOCC2)c1 (stereo not drawn) | 546 | -4.5% (inactive) | -85% (inactive) | 159% | -1.04 | 0.589 | -0.634 | -0.674% (inactive) | -0.495 (inactive) | -3.6e-05 (inactive) | 0.0072 (inactive) | inactive | 2.93% (inactive)
15 | O=C(C1=C(O)C(=O)N(CCN2CCOCC2)C1c1cccnc1)c1cc2ccccc2o1 (stereo not drawn) | 451 | 4.1% (inactive) | -45.7% (inactive) | 168% | -0.44 | 2.22 | 0.434 | 15% (inactive) | -0.41 (inactive) | -6.5e-05 (inactive) | 0.00612 (inactive) | inactive | -5.22% (inactive)
16 | Cn1c(=O)oc2cc(C(=O)c3ccccc3)ccc21 | 442 | -7.7% (inactive) | -42.8% (inactive) | 177% | 0.0253 | -0.374 | -0.71 | 1.04% (inactive) | -0.332 (inactive) | -3.5e-05 (inactive) | 0.00473 (inactive) | inactive | -6.29% (inactive)
17 | c1ccc(-c2nnc3sc(Cc4cccs4)nn23)cc1 | 602 | -16% (inactive) | -149% (inactive) | 174% | 0.71 | -1.88 | -0.974 | 11.9% (inactive) | -0.467 (inactive) | -0.000133 (inactive) | 0.00581 (inactive) | active; no signal in gallbladder only | 21.4% (inactive)
18 | Cc1ccccc1NC(=O)NCCc1nc2ccccc2[nH]1 | 543 | 1.8% (inactive) | -92.3% (inactive) | 163% | -1.18 | -0.333 | 2.49 | -11% (inactive) | -0.474 (inactive) | -0.000294 (inactive) | 0.00493 (inactive) | inactive | -6.75% (inactive)
19 | Oc1c(C=NCc2ccncc2)sc2ccccc12 | 666 | -11.1% (inactive) | -63.6% (inactive) | 177% | -0.185 | 0.688 | 2.15 | -4.27% (inactive) | -0.425 (inactive) | -6.8e-05 (inactive) | 0.00509 (inactive) | inactive | -6.05% (inactive)
20 | CCOCCSc1nc2c(c(=O)[nH]c(=O)n2C)n1CCCc1ccccc1 | 487 | -2.4% (inactive) | -80.2% (inactive) | 133% | 0.294 | -0.866 | -0.255 | -3.5% (inactive) | -0.515 (inactive) | -6.3e-05 (inactive) | 0.00557 (inactive) | inactive | -2.75% (inactive)
21 | Cc1nnc2n(-c3ccccc3)c(=O)c3c4c(sc3n12)COC(C(C)C)C4 (stereo not drawn) | 542 | -6.5% (inactive) | -106% (inactive) | 177% | -0.97 | 1.36 | -0.55 | -0.608% (inactive) | -0.357 (inactive) | -2.6e-05 (inactive) | 0.00506 (inactive) | inactive | -3.02% (inactive)
22 | N#CCCSc1nc(N2CCOCC2)c2c(c1C#N)CCCC2 | 572 | -15.5% (inactive) | -43.5% (inactive) | 168% | -1.47 | -0.393 | -0.37 | 5.65% (inactive) | -0.357 (inactive) | 1.4e-05 (inactive) | 0.00506 (inactive) | inactive | -11.5% (inactive)
23 | CC(C)C1C(C#N)=C(N)Oc2n[nH]c(C(C)(C)C)c21 (stereo not drawn) | 391 | -8.2% (inactive) | -118% (inactive) | 157% | 0.159 | 1.21 | -1.21 | -2.91% (inactive) | -0.429 (inactive) | -4.6e-05 (inactive) | 0.00626 (inactive) | inactive | -1.5% (inactive)
24 | Cn1c(=O)c2c(nc(N3CCN(Cc4ccccc4)CC3)n2CC(=O)c2ccccc2)n(C)c1=O | 669 | 0.5% (inactive) | -198% (inactive) | 155% | 0.319 | -0.211 | 0.974 | 7.73% (inactive) | -0.533 (inactive) | -0.000101 (inactive) | 0.00454 (inactive) | inactive | -14.6% (inactive)
25 | COCCOC(=O)C1=C(C)NC(SCC(=O)NC(C)(C)C)=C(C#N)C1c1ccco1 (stereo not drawn) | 364 | -11.5% (inactive) | -124% (inactive) | 121% | 0.297 | -0.0811 | -0.28 | 7.48% (inactive) | -0.397 (inactive) | -4e-05 (inactive) | 0.00427 (inactive) | inactive; toxic | 27.7% (inactive)
26 | CCN1C(=O)CC(N2CCN(c3ccc(OC)cc3)CC2)C1=O (stereo not drawn) | 489 | -27.6% (inactive) | -368% (inactive) | 154% | 1.11 | -0.53 | -0.692 | 16.1% (inactive) | -0.537 (inactive) | -6.5e-05 (inactive) | 0.00497 (inactive) | inactive | 5.49% (inactive)
